Beta apoptosis: blocks beta cell apoptosis; INS-1E cytokine-induced death, ATP luminescence, 48 h; percent of positive-control rescue, neutral wells zero; AID 435005; actives 0.8% (n = 300,000); protection from apoptosis, % (no concentration beside the values);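 active = Every replicate reaches about 75%, or at least half do and their mean reaches it too, limit read from the data; inconclusive = At least half of replicates reach the limit but their mean does not; inactive = Under half of replicates reach the limit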;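 also: 0% = cytokine-treated negative control wells and 100% = positive control rescue; higher means more ATP so stronger rescue from cytokine killing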
SKKanGAS inh: SKKanGAS growth inhibition | AID 1662 | actives 1.3% (n = 300,000) | S. pyogenes SKKanGAS, kanamycin growth, BacTiter-Glo, 6 h | inhibition, % at 7.5 µM;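 active = mean replicate score, as percent of positive control median, at least 50; inconclusive = mean below 50 but one replicate at or above 50; inactive = mean and every replicate below 50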;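 also: strain carries kanamycin resistance gene driven by streptokinase promoter and grows in 40 µg/ml kanamycin; loss of luminescence reflects streptokinase promoter inhibition or plain growth inhibition; 0% = median of DMSO wells and 100% = positive control at its reference dose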
CSC inhib: blocks cancer stem cells; cancer stem cell-like cells viability, luminescence; inhibition, % at 7.5 µM; actives 1.1% (n = 300,000); in the data active = inhibition above about 75%; inconclusive = no clear call, values can overlap the other calls; tested in HMLE shEcad cells
Lmaj promast: inhibitors of Leishmania major promastigote growth; actives 9% (n = 200,000); inhibition, % at 10 µM; Leishmania major promastigotes, resazurin fluorescence viability; in the data active = inhibition above about 50%;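 also: promastigotes grown with compound for 44 hours at 28 °C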
T cruzi inh: blocks replication of Trypanosoma cruzi; T. cruzi beta-gal in NIH3T3, luminescence, 90 h; inhibition, % (no concentration beside the values); actives 1.4% (n = 300,000); AID 1885;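 active = mean inhibition across valid replicates above about 55%, limit read from the data; inconclusive = mean below that limit but half or more replicates reach it; inactive = mean below it, under half of replicates reach it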;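 also: signal also drops with host cell toxicity which is not excluded here; 0% = plate median of DMSO wells and 100% = zero luminescence signal; higher percent means less beta-gal luminescence so fewer parasites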
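assay system = mouse NIH/3T3 fibroblasts infected with β-gal-expressing T. cruzi Tulahuen C4 | input = 5,000 NIH/3T3 host cells per well | buffer or medium = DMEM plus 2% FBS | timing = 3 h host attachment, then at least 90 h co-culture | measured by = GalScreen luminescence, 60 min | evaluation = luminescence reflecting intracellular parasite burden, expressed as percent inhibition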
Mdm2 MdmX PPI: human Mdm2/MdmX binding inhibition | AID 485346 | O15151+Q00987 | inhibition, % at 8 µM | SaOS-2 split-luciferase Mdm2/MdmX complementation, luminescence | actives 3% (n = 330,000);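 active = inhibition of at least 50% at 8 µM in the primary screen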
Target sequence (O15151 whole entry, looked up): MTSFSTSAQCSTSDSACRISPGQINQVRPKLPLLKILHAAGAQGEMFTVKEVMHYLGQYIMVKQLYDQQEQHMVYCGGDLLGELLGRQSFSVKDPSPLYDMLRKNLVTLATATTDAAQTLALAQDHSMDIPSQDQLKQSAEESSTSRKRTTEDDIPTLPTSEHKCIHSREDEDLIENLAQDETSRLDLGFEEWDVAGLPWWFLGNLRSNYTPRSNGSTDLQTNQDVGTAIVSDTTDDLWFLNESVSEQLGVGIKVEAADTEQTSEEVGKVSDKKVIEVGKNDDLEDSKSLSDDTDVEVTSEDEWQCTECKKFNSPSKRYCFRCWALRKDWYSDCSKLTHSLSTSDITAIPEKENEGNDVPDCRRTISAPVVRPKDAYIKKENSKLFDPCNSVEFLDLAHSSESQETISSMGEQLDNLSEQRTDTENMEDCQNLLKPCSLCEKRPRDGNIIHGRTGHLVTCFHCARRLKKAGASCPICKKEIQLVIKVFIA
Target sequence (Q00987 whole entry, looked up): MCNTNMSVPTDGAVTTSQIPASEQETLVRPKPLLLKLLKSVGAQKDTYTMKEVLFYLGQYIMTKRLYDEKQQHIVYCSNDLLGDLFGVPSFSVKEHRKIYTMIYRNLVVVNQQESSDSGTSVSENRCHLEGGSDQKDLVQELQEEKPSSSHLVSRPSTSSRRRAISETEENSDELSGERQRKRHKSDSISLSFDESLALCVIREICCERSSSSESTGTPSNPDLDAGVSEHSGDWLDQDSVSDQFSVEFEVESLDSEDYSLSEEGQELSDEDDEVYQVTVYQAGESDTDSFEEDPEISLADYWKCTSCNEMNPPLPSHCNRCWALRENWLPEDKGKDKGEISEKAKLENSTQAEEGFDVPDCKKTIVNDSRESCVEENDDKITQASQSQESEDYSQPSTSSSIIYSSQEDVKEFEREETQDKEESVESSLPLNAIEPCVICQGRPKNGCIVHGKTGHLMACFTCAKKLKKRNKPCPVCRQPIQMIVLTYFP
Starred values were filed as active, the others as inactive; ? = inconclusive; / = no result shown. Shown are actives, neighbours in structure and some others; about 9.4% of the full set was active somewhere.

SMILES	Beta apoptosis	SKKanGAS inh	CSC inhib	Lmaj promast	T cruzi inh	Mdm2 MdmX PPI
O=[N+]([O-])c1cc(Br)cc(C=Nc2ccc3c(c2)OCO3)c1O	7.0	54.3*	17.6	/	-7.1	14.5
Cc1cccc(N2CCN(C(=O)CC(NC(=O)c3ccccc3Cl)c3ccccc3)CC2)c1C (stereo not given)	-1.0	14.5	-7.0	95.0*	26.9	5.9
COc1ccccc1C(=O)NCCC(=O)N(C)Cc1ccc(C)o1	-9.1	3.7	-5.3	/	3.1	11.8
CCOc1ccc(/C=C2\CCCc3c2nc2ccccc2c3C(=O)O)cc1OC	-3.9	5.6	-8.6	/	-3.7	-3.2
O=C(CNC(=O)C(c1ccccc1)c1ccccc1)N/N=C/c1cccnc1	-8.8	9.5	-9.7	/	-16.7	14.3
Cc1nnc(N/N=C/c2ccco2)n1N	-0.5	15.8	6.7	-4.1	-3.2	16.5
CC(C)Sc1cc(N2CCCC2)nc(-c2ccc(F)cc2)n1	-0.8	76.0*	0.5	-1.6	12.3	21.9
O=C(NC1CCCCC1)C(c1ccc(F)cc1)N(C(=O)Cc1ccsc1)c1ccc(F)cc1 (stereo not given)	-5.0	-3.1	-13.8	-9.6	73.8*	4.8
N#C/C(=C(/O)c1ccc(Br)s1)c1nc2ccccc2[nH]1	38.2	-1.4	42.6	/	-41.2	31.1
COc1cc(C2NC(=O)NC3=C2C(=O)OC3)cc(OC)c1OC (stereo not given)	4.1	-1.2	20.4	/	5.1	-0.3
Cc1ccc(OCC(=O)N(C)CC(=O)Nc2ccc(Cl)c(C(F)(F)F)c2)c([N+](=O)[O-])n1	-6.0	/	-7.3	/	/	24.7
C=CCn1c(SCC(=O)NC23CC4CC(CC(C4)C2)C3)nc2cc(C(=O)O)ccc2c1=O	-2.8	8.0	-11.1	-9.6	0.5	-9.3
O=C(NCCC1=CCCCC1)c1ccc(F)cc1	2.0	3.4	-16.2	3.5	-1.5	-91.2
Cn1c(=O)c2c(nc(CN3CCN(CCO)CC3)n2Cc2cccc3ccccc23)n(C)c1=O	-10.1	9.1	-7.2	99.3*	-24.3	15.5
COCCNC(=S)N/N=C(\C)c1ccc(O)cc1	/	2.5	/	-7.2	-20.0	-3.8
Cc1c(C(=O)N2CCN(S(=O)(=O)c3ccc(F)cc3)CC2)oc2ccccc12	3.0	-12.0	-13.2	/	56.0*	18.1
CCOC(=O)CCNC(=O)Nc1ccc2nc(C)n(Cc3ccc(Cl)cc3)c(=O)c2c1	-12.4	8.1	-20.2	7.9	8.4	-18.2
Cc1ccc(C)c(-c2nnc(NC(=O)CCS(=O)(=O)c3ccccc3)o2)c1	-3.3	51.3*	39.5	/	-16.7	37.6
Cc1cc(C)c(COc2ccc(/C=N/n3c(C)n[nH]c3=S)cc2)c(C)c1	9.2	?	32.3	1.9	-4.7	42.5
CC(C)CCNC(=S)Nc1ccccc1F	-3.2	1.1	-5.9	52.0*	-19.4	-10.3
O=C(Nc1ccncc1)c1ccc(Cl)c(Cl)c1	7.4	-6.5	-9.5	/	61.8*	0.8
O=C(OCC(=O)N1CCCc2ccccc21)c1ccc(S(=O)(=O)C(F)F)cc1	-1.9	18.4	-9.8	/	-1.5	19.6
Cc1ccc2oc(=O)c3cc(C(=O)N4CCN(C)CC4)sc3c2c1	-6.5	4.4	-12.7	/	6.0	5.9
O=C(NCCC1=CCCCC1)c1ccc(CN2CCOCC2)cc1	7.6	3.4	11.9	81.2*	-6.8	-36.1
COc1cc(S(=O)(=O)NC2CCCCC2C)ccc1F (stereo not given)	1.0	-8.8	-1.5	/	-2.1	10.7
SMILES	Beta apoptosis	SKKanGAS inh	CSC inhib	Lmaj promast	T cruzi inh	Mdm2 MdmX PPI
O=C(/C=C/c1cccc([N+](=O)[O-])c1)N1CCN(S(=O)(=O)c2cccs2)CC1	/	-6.2	-4.6	66.0*	-4.2	22.3
Cc1ccc(S(=O)(=O)Oc2ccc(/C=N/N=C3/NC(=O)C(CC(=O)O)S3)cc2)cc1 (stereo not given)	/	/	/	/	/	14.2
Nc1ccc(N2CCN(c3ccc(F)cc3)CC2)cc1	13.6	1.2	7.2	77.8*	23.3	-2.0
Cc1cc(C)nc(NC(=O)c2cc([N+](=O)[O-])cc([N+](=O)[O-])c2)n1	-0.5	-0.2	3.8	58.9*	?	28.5
CCOC(=O)C1=C(C)NC(=S)NC1c1ccsc1 (stereo not given)	-2.8	8.2	-11.8	-1.4	-3.8	-1.0
COc1ccc(OC)c(/C=C2\NC(=O)NC2=O)c1	-7.9	-10.5	-10.5	/	-15.7	31.7
N#Cc1ccc(C(=O)NC(=S)N2CCN(C=O)CC2)cc1	2.4	/	18.6	/	/	-4.3
Cc1cccc(NC(=O)C2CCN(C(=O)c3ccc(Cl)cc3)CC2)n1	-1.7	7.1	/	/	-12.7	-4.2
CCCNC(=O)c1ccc2c(=O)c(O)c(-c3ccc(Cl)c([N+](=O)[O-])c3)[nH]c2c1	78.5*	2.1	-16.0	/	-9.1	35.6
CCN1CCc2c(C#N)c(N3CCCCC3)nc(N3CCOCC3)c2C1	-0.3	-3.4	4.9	8.2	49.0	4.5
CCc1ccc(C(=O)/C=C/c2ccc([N+](=O)[O-])o2)cc1	-2.2	43.5	8.2	100.5*	25.5	34.5
Cc1ccc(Nc2nnc(SCC(=O)Nc3cccnc3Cl)s2)cc1C	-3.3	9.3	8.7	82.9*	-2.8	1.9
CC(C)(C)C1CCC(OCC(O)CN2CCN(c3ccccc3)CC2)CC1 (stereo not given)	-4.8	1.6	45.8	91.5*	0.0	13.8
O=C(COc1cccc2cccnc12)N/N=C/c1ccccc1O	2.4	99.1*	16.8	/	4.5	40.2
O=C(COc1ccccc1)NCC(=O)N/N=C/c1ccco1	-5.0	4.4	12.8	56.0*	-15.2	-8.4
O=C(Nc1nc(-c2cccs2)cs1)c1ccc(S(=O)(=O)N2CCCC2)cc1	-3.0	20.8	32.6	76.9*	9.9	37.5
CC1CN(S(=O)(=O)c2cccc(C(=O)Nc3ccc4c(c3)CCC4)c2)CC(C)O1 (stereo not given)	0.3	-6.9	/	85.3*	-3.4	6.2
Cc1nn2c(N3CCOCC3)cc(C(C)C)nc2c1-c1ccccc1	0.4	1.4	19.5	/	4.2	22.3
Cc1ccc(-c2nnn3c2nc(Cl)c2ccccc23)cc1	/	-13.2	/	48.1	-11.1	/
O=C(NCc1ccco1)/C(=C\c1ccc(F)cc1)NC(=O)c1ccco1	-1.3	-4.2	7.0	/	-3.1	5.4
COc1ccc(NC(=O)CN2CCc3ccccc3C2)cc1S(=O)(=O)N1CCOCC1	3.0	-1.8	-8.5	69.8*	10.4	-8.3
COc1ccc(CCN(C(=O)C(F)(F)F)C(C(=O)NC2CCCCC2)c2ccc(C)s2)cc1 (stereo not given)	-3.2	-0.5	-9.8	67.6*	-8.0	-6.1
O=C(CCN1CCOCC1)c1ccc2c(c1)OCCO2	-16.4	-7.4	9.8	100.5*	9.2	13.5

Compound activity deposited in PubChem by several laboratories.
